Measured values from different studies.
Each line is one published result; the experiments were not run side by side.
Target: Receptor-interacting serine/threonine-protein kinase 2 (RIPK2, Homo sapiens, UniProt O43353)

Structure (SMILES)	observed	technique	concentration	remaining binding
C[C@@H](c1ccc(-n2cnc3c(N)ncnc32)cc1)N1CCc2nn(C)c(Cc3ccccc3)c2C1=O	binding	competition with immobilised ligand	0.1 µM	100%
CN(C)c1nccc(-c2cnc3ncccn23)n1	binding	–	1 µM	98%
COc1ncc2cc3ccccc3nc2c1C#N	cell-free assay	competition with immobilised ligand	5 µM	100%
CN(C(=O)c1ccccc1)c1cc(N(C)c2ccc3c(c2)CCc2ccc(C(=O)NCCN4CCOCC4)cc2C3=O)ccc1F	cell-free assay	competition with immobilised ligand	1 µM	56%
Cc1cnn2ncc(-c3ccnc(N(C)C)n3)c2c1	binding	–	1 µM	100%
CN([C@@H]1CCc2c(CC(=O)O)c3ccccc3n2C1)S(=O)(=O)c1ccc(F)cc1	cell-free assay	competition with immobilised ligand	1 µM	92%
C[C@@H]1CCN(c2nccc(-c3cnn4ncccc34)n2)C1	binding	–	1 µM	91%
O=C(NCc1ncc(C(F)(F)F)cc1Cl)c1ccc2c(c1)C1(CCS(=O)(=O)CC1)[C@H](C1CC1)N2S(=O)(=O)c1ccc(F)cc1	cell-free assay	competition with immobilised ligand	1 µM	100%
CN(CCCC(F)(F)F)c1nccc(-c2cnn3ncccc23)n1	binding	–	1 µM	89%
FC(F)(F)Oc1cccc(-c2cnc3ccc(-c4ccncc4)nn23)c1	binding	competition with immobilised ligand	5 µM	42%
O=C(c1ccc(Nc2nccc(-c3cc4ccccc4s3)n2)cc1)N1CCC(N2CCCC2)CC1	binding	competition with immobilised ligand	1 µM	79%
COc1cnc(Nc2cccc(S(N)(=O)=O)c2)nc1N1CCN(c2ccccc2)C(=O)C1	binding	competition with immobilised ligand	1 µM	100%
CN(C)c1ncc(F)c(-c2cnn3ncccc23)n1	binding	–	1 µM	100%
c1ccc(N2CCN(Cc3nc4ccccc4[nH]3)CC2)nc1	binding	competition with immobilised ligand	1 µM	100%
O=C(NCCCN1CCOCC1)c1ccc(Nc2ncc(Cl)c(-c3ccc(Cl)s3)n2)cc1	binding	competition with immobilised ligand	1 µM	100%
N[C@@H]1CCN(c2nccc(-c3cnn4ncccc34)n2)C1	binding	–	1 µM	95%
Nc1cnc(N2CCc3cc(S(=O)(=O)Nc4c(F)cc(Cl)cc4F)cc(N4CCCC4=O)c32)nc1	cell-free assay	competition with immobilised ligand	1 µM	53%
O=C(Nc1c[nH]nc1C(=O)NC1CCNCC1)c1cc(F)cc(F)c1	binding	competition with immobilised ligand	1 µM	53%
Cc1c[nH]c2nccc(Oc3c(F)cc(Nc4cc(Cl)nc(N)n4)cc3F)c12	cell-free assay	competition with immobilised ligand	0.1 µM	92%
O=C(c1ccc(Nc2ncc(Cl)c(-c3cc4ccccc4s3)n2)cc1)N1CCC(N2CCCC2)CC1	binding	competition with immobilised ligand	1 µM	98%
Cc1cc(NC(=O)c2cccc(S(F)(F)(F)(F)F)c2)cc(-n2ccn3nc(-c4cccnc4)cc23)c1	cell-free assay	competition with immobilised ligand	1 µM	88.6%
C=CC(=O)N1CCC(C(=O)NCC(=O)N2CCN(c3nc(-c4cnc(N)nc4C(F)F)nc(N4CCOCC4)n3)CC2)CC1	binding	competition with immobilised ligand	1 µM	100%
